Our source for the IC50, inhibition and Papp values is ChEMBL document CHEMBL1142259, “Design and synthesis of novel potent and selective integrin alphanubeta3 antagonists--novel synthetic routes to isoquinolinone, benzoxazinone, and quinazolinone acetates” (Bioorg Med Chem Lett, 2008).

One data set has as its target Integrin alpha-V/beta-3 (Homo sapiens, UniProt P05106+P06756). Put plainly: Displacement of vitronectin from integrin alphavbeta3 receptor. The data set is classed as protein-complex assay. In short, it runs like this:
(§1)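 Ligand displacement from the isolated integrin receptor: vitronectin for αvβ3 and fibrinogen for αIIbβ3. IC50 reported as the mean of three experiments. Intra-assay variation <10%; inter-assay variation < factor 2.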

Data set [1] concerns the target Integrin alpha-IIb/beta-3 (Homo sapiens, UniProt P05106+P08514). The data set can be described thus: Displacement of fibrinogen from integrin alpha2bbeta3 receptor. The format is protein-complex assay. In short, it runs like this:
as §1

Data set [2] addresses Integrin alpha-5/beta-1 (Homo sapiens) (UniProt P05556+P08648). Put plainly: Inhibition of integrin alpha5beta1 receptor mediated cellular binding to fibronectin at 10 uM. The data set is classed as protein-complex assay.
A short description of data set [3]: Apparent permeability across human Caco-2 cells. The data set is classed as ADME, cell-based. In short, it runs like this:
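Apparent permeability coefficient (Papp) measured in Caco-2 monolayers. n = 2, intra-assay variation <20%. Papp >2e-7 cm/s is classed as medium transport and >2e-6 cm/s as high transport.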

Structures are written as SMILES.

Chain of Integrin alpha-V/beta-3 (P05106 27-788 limits assumed): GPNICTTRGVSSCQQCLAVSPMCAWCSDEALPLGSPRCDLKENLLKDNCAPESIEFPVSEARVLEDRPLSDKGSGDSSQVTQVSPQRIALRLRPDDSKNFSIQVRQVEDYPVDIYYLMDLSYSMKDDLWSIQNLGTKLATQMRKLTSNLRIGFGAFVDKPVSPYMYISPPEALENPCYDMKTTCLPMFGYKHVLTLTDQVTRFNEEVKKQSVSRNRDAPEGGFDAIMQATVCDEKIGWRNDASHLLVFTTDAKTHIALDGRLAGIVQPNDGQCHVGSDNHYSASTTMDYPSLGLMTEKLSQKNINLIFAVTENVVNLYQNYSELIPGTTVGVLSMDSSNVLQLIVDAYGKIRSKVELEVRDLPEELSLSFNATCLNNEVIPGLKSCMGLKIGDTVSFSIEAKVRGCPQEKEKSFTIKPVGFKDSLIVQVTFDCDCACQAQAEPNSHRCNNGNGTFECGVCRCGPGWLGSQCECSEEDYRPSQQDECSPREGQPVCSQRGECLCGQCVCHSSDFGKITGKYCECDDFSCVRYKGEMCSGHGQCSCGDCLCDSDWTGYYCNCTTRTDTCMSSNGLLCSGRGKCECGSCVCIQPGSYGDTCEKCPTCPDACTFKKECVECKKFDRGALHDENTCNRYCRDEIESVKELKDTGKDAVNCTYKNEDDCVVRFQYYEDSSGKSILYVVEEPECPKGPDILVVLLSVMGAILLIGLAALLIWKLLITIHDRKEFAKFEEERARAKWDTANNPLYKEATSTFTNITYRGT
Chain of Integrin alpha-V/beta-3 (P06756 31-889 limits assumed): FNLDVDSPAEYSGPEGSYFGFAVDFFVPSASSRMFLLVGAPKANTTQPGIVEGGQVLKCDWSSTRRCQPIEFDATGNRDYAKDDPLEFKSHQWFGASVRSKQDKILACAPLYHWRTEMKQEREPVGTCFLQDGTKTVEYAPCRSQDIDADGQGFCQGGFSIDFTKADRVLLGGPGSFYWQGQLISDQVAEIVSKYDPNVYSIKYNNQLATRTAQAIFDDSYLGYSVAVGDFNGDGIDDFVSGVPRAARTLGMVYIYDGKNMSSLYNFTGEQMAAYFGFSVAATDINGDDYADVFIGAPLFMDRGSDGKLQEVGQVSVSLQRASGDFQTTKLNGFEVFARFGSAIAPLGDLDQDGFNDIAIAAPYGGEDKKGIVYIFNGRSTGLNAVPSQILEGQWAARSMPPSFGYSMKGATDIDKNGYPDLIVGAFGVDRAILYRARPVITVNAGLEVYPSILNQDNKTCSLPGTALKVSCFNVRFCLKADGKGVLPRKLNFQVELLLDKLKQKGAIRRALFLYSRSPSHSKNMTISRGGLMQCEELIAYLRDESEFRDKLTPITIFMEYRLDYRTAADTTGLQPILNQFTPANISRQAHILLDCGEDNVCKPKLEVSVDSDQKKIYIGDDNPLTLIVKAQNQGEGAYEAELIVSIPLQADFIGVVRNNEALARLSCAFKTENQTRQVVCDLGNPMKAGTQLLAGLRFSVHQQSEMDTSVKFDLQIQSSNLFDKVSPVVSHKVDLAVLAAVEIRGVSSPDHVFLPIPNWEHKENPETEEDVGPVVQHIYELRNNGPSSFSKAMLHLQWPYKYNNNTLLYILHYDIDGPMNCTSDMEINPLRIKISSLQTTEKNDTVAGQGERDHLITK
Chain of Integrin alpha-V/beta-3 (P06756 891-1048 limits assumed): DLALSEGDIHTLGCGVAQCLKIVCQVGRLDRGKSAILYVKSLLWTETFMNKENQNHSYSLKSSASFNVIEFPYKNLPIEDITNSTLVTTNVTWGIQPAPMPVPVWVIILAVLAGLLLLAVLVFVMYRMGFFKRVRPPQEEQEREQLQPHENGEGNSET
Chain of Integrin alpha-IIb/beta-3 (P05106 27-788 limits assumed): as the sequence (P05106 27-788 limits assumed) above
Chain of Integrin alpha-IIb/beta-3 (P08514 32-887 limits assumed): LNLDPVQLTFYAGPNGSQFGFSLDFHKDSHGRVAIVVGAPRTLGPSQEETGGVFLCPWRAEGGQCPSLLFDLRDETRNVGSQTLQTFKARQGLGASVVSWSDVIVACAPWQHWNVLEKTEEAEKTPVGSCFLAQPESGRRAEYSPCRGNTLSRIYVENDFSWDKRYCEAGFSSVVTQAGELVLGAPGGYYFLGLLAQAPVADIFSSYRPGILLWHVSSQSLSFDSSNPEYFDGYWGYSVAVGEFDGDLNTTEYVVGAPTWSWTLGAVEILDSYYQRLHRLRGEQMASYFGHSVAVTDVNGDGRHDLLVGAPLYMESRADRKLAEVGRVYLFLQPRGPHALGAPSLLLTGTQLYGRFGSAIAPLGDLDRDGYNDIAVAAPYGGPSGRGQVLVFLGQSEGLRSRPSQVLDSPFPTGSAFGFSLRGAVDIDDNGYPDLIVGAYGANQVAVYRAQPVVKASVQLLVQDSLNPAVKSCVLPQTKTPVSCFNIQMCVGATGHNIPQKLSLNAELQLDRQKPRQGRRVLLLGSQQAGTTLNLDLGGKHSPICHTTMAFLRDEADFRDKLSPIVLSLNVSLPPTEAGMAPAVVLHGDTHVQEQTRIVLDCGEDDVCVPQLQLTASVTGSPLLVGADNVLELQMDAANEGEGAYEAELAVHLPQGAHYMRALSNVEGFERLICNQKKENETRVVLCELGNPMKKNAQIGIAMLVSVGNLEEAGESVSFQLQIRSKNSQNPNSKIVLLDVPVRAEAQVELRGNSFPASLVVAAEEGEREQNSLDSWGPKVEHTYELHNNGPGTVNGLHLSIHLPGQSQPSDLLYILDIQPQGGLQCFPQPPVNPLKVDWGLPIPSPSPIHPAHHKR
Chain of Integrin alpha-IIb/beta-3 (P08514 891-1039 limits assumed): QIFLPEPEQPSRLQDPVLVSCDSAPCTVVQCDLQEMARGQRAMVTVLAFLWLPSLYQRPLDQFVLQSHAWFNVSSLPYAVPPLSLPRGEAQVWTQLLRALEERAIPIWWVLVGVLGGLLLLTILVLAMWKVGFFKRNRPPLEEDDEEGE

On to `O=C(O)Cc1cc(=O)n(CC(=O)NCC2CCC(Nc3nc4ccccc4[nH]3)CC2)c2ccccc12` (centres undefined), for which, on Integrin alpha-V/beta-3, the IC50 was 10 nM. Take `O=C(O)CC1CN(CC(=O)NCc2ccc(Nc3nc4ccccc4[nH]3)cc2)C(=O)c2ccccc21` (centres undefined): the IC50 at Integrin alpha-V/beta-3 was determined as 10000 nM. Turning to `O=C(O)Cc1cc(=O)n(CC(=O)NCc2ccc(Nc3nc4ccccc4[nH]3)cc2)c2ccccc12`, on Integrin alpha-V/beta-3, the IC50 turned out to be 50 nM. The compound `O=C(O)CC1CC(=O)N(CC(=O)NCc2ccc(Nc3nc4ccccc4[nH]3)cc2)c2ccccc21` (centres undefined) yielded a half-inhibitory concentration (IC50) at Integrin alpha-V/beta-3 of 50 nM. Turning to `O=C(O)CC1OC(=O)N(CC(=O)NCc2ccc(Nc3nc4ccccc4[nH]3)cc2)c2ccccc21` (centres undefined), the values for the IC50 (in data set [1]; on Integrin alpha-V/beta-3) were more than 10000 nM and 4.2 nM, respectively. The inhibition in data set [2] came out at 8%. For the same compound, the Papp in data set [3] was determined as 3.48 ×10⁻⁶ cm/s. Regarding `O=C(O)CC1CCN(CC(=O)NCC2CCC(Nc3nc4ccccc4[nH]3)CC2)C(=O)c2ccccc21` (centres undefined), the IC50 on Integrin alpha-V/beta-3 was 11 nM. The same measure, in the same setting: the result for `O=C(O)CCc1cc(=O)n(CC(=O)NCc2ccc(Nc3nc4ccccc4[nH]3)cc2)c2ccccc12` reads 500 nM; that for `O=C(O)CC1CCC(=O)N(CC(=O)NCC2CCC(Nc3nc4ccccc4[nH]3)CC2)c2ccccc21` (centres undefined), 1.5 nM. On to `O=C(O)CC1NC(=O)N(CC(=O)NCC2CCC(Nc3nc4ccccc4[nH]3)CC2)c2ccccc21` (trans isomer), for which, at Integrin alpha-V/beta-3, the half-inhibitory concentration (IC50) was found to be 13 nM. On Integrin alpha-V/beta-3, `O=C(O)CCC1CC(=O)N(CC(=O)NCC2CCC(Nc3nc4ccccc4[nH]3)CC2)c2ccccc21` (centres undefined) displayed an IC50 of 27 nM. Compound `O=C(O)CC1CN(CC(=O)NCC2CCC(Nc3nc4ccccc4[nH]3)CC2)C(=O)c2ccccc21` (trans isomer) yielded an IC50 at Integrin alpha-V/beta-3 of 10000 nM.

Take `O=C(O)CC1CCC(=O)N(CC(=O)NCc2ccc(Nc3nc4ccccc4[nH]3)cc2)c2ccccc21` (centres undefined): the half-inhibitory concentration (IC50) at Integrin alpha-V/beta-3 came to 4.4 nM. Turning to `O=C(O)CC1OC(=O)N(CC(=O)NCC2CCC(Nc3nc4ccccc4[nH]3)CC2)c2ccccc21` (centres undefined), the half-maximal inhibitory concentration (IC50) was more than 10000 nM in data set [1] and 0.7 nM on Integrin alpha-V/beta-3. Moreover, the inhibition in data set [2] is 25%. For the same compound, the apparent permeability coefficient (Papp) in data set [3] was 3.23 ×10⁻⁶ cm/s. Compound `O=C(O)CC1NC(=O)N(CC(=O)NCc2ccc(Nc3nc4ccccc4[nH]3)cc2)c2ccccc21` (centres undefined) returned a concentration for half-maximal inhibition (IC50) at Integrin alpha-V/beta-3 of 37 nM. As for `O=C(O)CC1CCN(CC(=O)NCc2ccc(Nc3nc4ccccc4[nH]3)cc2)C(=O)c2ccccc21` (centres undefined), the concentration for half-maximal inhibition (IC50) on Integrin alpha-V/beta-3 was 122 nM.

In the case of `O=C(O)CC1CC(=O)N(CC(=O)NCC2CCC(Nc3nc4ccccc4[nH]3)CC2)c2ccccc21` (trans isomer), on Integrin alpha-V/beta-3, the IC50 worked out at 7.4 nM. Compound `O=C(O)CCC1CC(=O)N(CC(=O)NCc2ccc(Nc3nc4ccccc4[nH]3)cc2)c2ccccc21` (centres undefined) had an IC50 at Integrin alpha-V/beta-3 of 5000 nM. On Integrin alpha-V/beta-3, `O=C(O)CCc1cc(=O)n(CC(=O)NCC2CCC(Nc3nc4ccccc4[nH]3)CC2)c2ccccc12` (trans isomer) returned an IC50 of 1000 nM.
